Screening data (PubChem BioAssay)
Shown are actives, neighbours in structure and some others; about 1.4% of the full set was active somewhere.
UCH37 DUB inh = blocks the human deubiquitinase UCH37; Q9Y5K5; purified proteasome/UCH37, Ub-AMC cleavage fluorescence; inhibition, % (no concentration beside the values); 0.33% of 330,000 active; AID 588478;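 active = mean inhibition over replicate wells above about 20%, limit read from the data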
Target sequence (Q9Y5K5 whole entry, looked up): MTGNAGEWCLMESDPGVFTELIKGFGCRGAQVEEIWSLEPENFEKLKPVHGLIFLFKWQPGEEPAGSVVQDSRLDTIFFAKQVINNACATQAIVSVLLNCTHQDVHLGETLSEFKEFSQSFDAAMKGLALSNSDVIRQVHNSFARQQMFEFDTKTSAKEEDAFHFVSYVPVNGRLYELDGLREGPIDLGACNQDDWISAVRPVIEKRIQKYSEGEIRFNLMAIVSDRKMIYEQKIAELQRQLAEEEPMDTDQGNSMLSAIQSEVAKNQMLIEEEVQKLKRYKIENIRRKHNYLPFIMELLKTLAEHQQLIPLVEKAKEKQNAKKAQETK
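Assay system: Proteasome-bound UCH37. Buffer or medium: pH 7.4 Tris-HCl (50 mM) with ovalbumin, ATP-MgCl2, DTT. Incubation: 30 min preincubation with enzyme, 25 min cleavage at room temperature. Measured by: fluorescence, ex 355 nm, em 460 nm. Read-out basis: percent inhibition. Control set: wells without proteasome as full block, compound-free enzyme plus substrate as uninhibited.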
Fh CTSL1 inh = blocks F. hepatica cathepsin L1 in PFM18AAP counter-screen. recombinant F. hepatica cathepsin L1, Z-Leu-Arg-MCA fluorescence. inhibition, % at 5.96 µM. 0.49% of 300,000 active. AID 1906;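 active = inhibition above the mean of all tested compounds plus 3 SD, set per screening campaign, cut at about 17% in these data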
SUMO HTRF inh = inhibitors of human SUMOylation (UBC9). HTRF SUMOylation assay, SAE1/SAE2 + UBC9, in vitro. P63279. AID 2006. inhibition, % at 35 µM. 0.36% of 290,000 active; in the data active = inhibition above about 50%, passing the limit was not always enough; inconclusive = no clear call, values can overlap the other calls
Target sequence (P63279 whole entry, looked up): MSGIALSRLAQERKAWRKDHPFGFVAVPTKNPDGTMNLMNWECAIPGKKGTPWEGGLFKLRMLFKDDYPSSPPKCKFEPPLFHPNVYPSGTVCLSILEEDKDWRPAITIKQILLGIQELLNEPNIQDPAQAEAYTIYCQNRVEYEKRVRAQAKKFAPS
Neddyl block = cullin neddylation inhibition | TR-FRET cullin neddylation, biochemical | inhibition, % at 25 µM | 0.58% of 360,000 active | AID 651699; in the data active = inhibition above about 36%
Neddyl inh conf = cullin neddylation inhibition, confirmation; shares compounds with Neddyl block; TR-FRET cullin neddylation biochemical assay; calls only at 25 µM; 13% of 1,800 active; in the data active = inhibition above about 40%;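 note: neddylation substrate is the cullin 1 ring ligase complex with SKP2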
Each line names hits and unclear results; the compound was inactive in the other large screens (follow-up assays come after a bar, where shown).

COc1cc(Br)cc(C=NNC(=O)Cc2ccccc2)c1O	none (no result: Fh CTSL1 inh, SUMO HTRF inh, Neddyl block)
CCC(=NNC(=O)OC)c1ccc(OC(F)F)cc1	none (no result: Fh CTSL1 inh, SUMO HTRF inh, Neddyl block)
COc1ccc(OC)c(C=NNC(=O)c2ccc(NS(=O)(=O)c3cccs3)cc2)c1	Neddyl block 55 (not shown: Fh CTSL1 inh, SUMO HTRF inh)
CCN(CC)CCCNC(=O)c1cc2c(=O)n(C)c3ccccc3c2n1C	Neddyl block 41 | Neddyl inh conf inactive
Nc1nc(SCC(=O)N2N=C3/C(=C/c4ccco4)CCCC3C2c2ccco2)n[nH]1 (stereo not given)	none
CC(=NNS(=O)(=O)c1ccc(Cl)cc1)c1cccc(NC(=O)c2ccc(Cl)cc2Cl)c1	none (no result: Fh CTSL1 inh, SUMO HTRF inh, Neddyl block)
Cc1nn(-c2ccccc2)c(Cl)c1C=NNC(=O)c1ccccc1F	none (no result: Fh CTSL1 inh, SUMO HTRF inh, Neddyl block)
Nc1ccc2nc3c(=O)n(C4CCCCC4)c(=O)[nH]c3nc2c1	SUMO HTRF inh 61
O=C(Cc1ccccc1)NN=Cc1ccc(OC(=O)/C=C\c2ccco2)cc1	none (no result: Fh CTSL1 inh, SUMO HTRF inh, Neddyl block)
CCOC(=O)c1cc(C)sc1N=CC1=C(O)CCCC1=O	none (no result: Fh CTSL1 inh, SUMO HTRF inh, Neddyl block)
O=C1CCC(C(=O)N2CCCC(C(=O)c3ccc4c5c(cccc35)CC4)C2)=NN1 (stereo not given)	Neddyl block 43 | Neddyl inh conf active
O=C(CSc1ccc(C=NNC(=O)c2cccc(F)c2)o1)Nc1ccccc1	none (no result: Fh CTSL1 inh, SUMO HTRF inh, Neddyl block)
COc1cccc(-c2nc(C#N)c(N3CCN(C(=O)c4ccco4)CC3)o2)c1	Neddyl block 56 | Neddyl inh conf inactive
CCC1CCCCN1CCCNC(=O)c1cc2c(=O)[nH]c3ccccc3c2n1C (stereo not given)	Neddyl block 40 | Neddyl inh conf inactive
CC(C)NCC(O)COCc1ccc(Cl)cc1 (stereo not given)	none
c1nc2sc3c(c2c2nnnn12)CCCC3	none
CCn1c(SCC(=O)NC2CCCCC2)nnc1-c1cccs1	none
O=C(c1ccco1)N(CCO)Cc1cc2cc3c(cc2[nH]c1=O)OCO3	none
COc1cc(C=Nn2c(C)nnc2C)cc(OC)c1OC	none (no result: Fh CTSL1 inh, SUMO HTRF inh, Neddyl block)
CC1CC(C)CN(CCCNC(=O)c2cc3c(=O)[nH]c4ccccc4c3n2C)C1 (stereo not given)	Neddyl block 42 | Neddyl inh conf inactive
O=C(Cc1ccc(Br)cc1)NC1CCCc2ccccc21 (stereo not given)	none
COc1ccc(O)c(C(=O)c2cnn(C(=O)c3cccc(N(C)C)c3)c2)c1	Neddyl block 41.3 (no result: UCH37 DUB inh, Fh CTSL1 inh, SUMO HTRF inh) | Neddyl inh conf inactive
CCCN(CCC)CCCNC(=O)c1cn(CCOC)c(=O)c2c1c1ccccc1n2C	Neddyl block 38 | Neddyl inh conf inactive
COc1ccc(S(=O)(=O)N2c3cc(Cl)ccc3Oc3nc4ccccc4nc32)cc1	none
N#Cc1nc(-c2ccc(F)cc2)oc1N1CCN(C(=O)c2ccco2)CC1	none
O=C(NN=C/C(Br)=C/c1ccccc1)C(O)c1ccccc1 (stereo not given)	none (no result: Fh CTSL1 inh, SUMO HTRF inh, Neddyl block)
COc1ccccc1/C=C/C=Nn1c(-c2cc(C)[nH]n2)n[nH]c1=S	none (no result: Fh CTSL1 inh, SUMO HTRF inh, Neddyl block)
CCc1cc2c3c(c(=O)oc2cc1OCC(=O)OC)CCCC3	Neddyl block 43 | Neddyl inh conf inactive
COc1ccccc1NS(=O)(=O)c1cccc(C(=O)N/N=C/c2ccc(N3CCOCC3)cc2)c1	Neddyl block 41.0 (no result: UCH37 DUB inh) | Neddyl inh conf inactive
Cc1ccc(C(=O)c2c3ccccc3[n+]([O-])n2CCC(=O)O)cc1	none (no result: SUMO HTRF inh)
O=C(CCl)NC1CCCc2ccccc21 (stereo not given)	Fh CTSL1 inh 27
CC(C)Cn1cc(C(=O)NCc2cccs2)c2c3ccccc3n(C)c2c1=O	Neddyl block 40 | Neddyl inh conf inactive
Cc1cc(=O)oc2cc(OCC(=O)N3CCCC3)c(Cl)cc12	Neddyl block 60 (not shown: Fh CTSL1 inh, SUMO HTRF inh)
Nc1nnc(-c2cc3ccccc3oc2=O)s1	SUMO HTRF inh inconclusive, Neddyl block 47 | Neddyl inh conf active
COc1c2c(cc3oc(C)cc(=O)c13)OC(C(C)(C)OC1OC(CO)C(O)C(O)C1O)C2 (stereo not given)	none
CC(C)NCC(O)COCCOc1ccc(Cl)cc1 (stereo not given)	Neddyl block 76 | Neddyl inh conf inactive
CCCCC1=CC2=CC(=O)C(C)(OC(=O)CC)C(=O)C2=CN1CCc1ccccn1 (stereo not given)	Neddyl block 38 | Neddyl inh conf inactive
NNc1nc2ccccc2c(=O)n1Cc1ccccc1	Neddyl block 41 | Neddyl inh conf inactive
COCCn1c(C)cc(/C=C(\C#N)C(=O)OC(C)C(=O)Nc2ccc(NC(C)=O)cc2)c1C (stereo not given)	Neddyl block 52 (no result: SUMO HTRF inh) | Neddyl inh conf inactive
O=C(Nc1ccccc1)c1cccc(C(=O)Nc2ccccc2)n1	Neddyl block 51 | Neddyl inh conf inactive
Cc1cc2n(n1)C(c1ccc3c(c1)OCO3)Nc1ccccc1-2 (stereo not given)	Neddyl block 41 | Neddyl inh conf inactive
CCN(CC)C(=O)CSc1ncccc1-c1nc2ccccc2[nH]1	Neddyl block 43 | Neddyl inh conf inactive
CN(C)c1ccc(-c2[nH][nH]c(=O)c2NC(=O)c2ccc3ccccc3n2)cc1	none (no result: UCH37 DUB inh, Fh CTSL1 inh, SUMO HTRF inh)
O=C(N/N=C/c1c[nH]c2ccccc12)c1cc(Cl)ccc1O	Neddyl block 50 (no result: UCH37 DUB inh) | Neddyl inh conf inactive
O=C1CCC(CCC(=O)N2CCCC(C(=O)c3ccc4c5c(cccc35)CC4)C2)=NN1 (stereo not given)	none
CCOC(=O)N1CCN(C(=O)c2ccc3nc(-c4ccccc4)c(-c4ccccc4)nc3c2)CC1	Neddyl block 42 (no result: SUMO HTRF inh) | Neddyl inh conf inactive
CN(Cc1c(C(=O)NN=Cc2cccs2)nnn1-c1nonc1N)c1ccccc1	none (no result: Fh CTSL1 inh, SUMO HTRF inh, Neddyl block)
CCCN1C(=O)C2(C(C(=O)c3ccc(C)o3)=C(O)C(=O)N2CCCN2CCOCC2)c2ccccc21 (stereo not given)	UCH37 DUB inh 21
O=C1OCc2nc3cc4c(cc3c(-c3ccc(F)cc3)c21)OCO4	Neddyl block 52 | Neddyl inh conf inactive
Cn1c(C(=O)NCCCN2CCN(c3ccccc3F)CC2)cc2c(=O)[nH]c3ccccc3c21	none
CN1CCN(C(=O)C2CCC(CNS(=O)(=O)c3cccc4cccnc34)CC2)CC1 (stereo not given)	none
O=c1[nH]c2cc3c(cc2cc1CN(CCN1CCOCC1)C(=S)NCC1CCCO1)OCO3 (stereo not given)	none (not shown: Neddyl block)
CCc1ccc(-c2csc(NC(=O)C3CC(=O)N(c4ccc5c(c4)OCCO5)C3)n2)cc1 (stereo not given)	Neddyl block 53 | Neddyl inh conf inactive
CCOc1cc(NC(=O)C2CC2)c(OCC)cc1NC(=O)c1cc(OC)c(OC)c(OC)c1	none (not shown: Neddyl block)
CC(=NNc1nc(-c2ccccc2F)nc2ccccc12)c1ccccc1O	none (no result: Fh CTSL1 inh, SUMO HTRF inh, Neddyl block)
CCn1c(C)cc(/C=C2/SC(=S)N(CC(=O)O)C2=O)c1C	UCH37 DUB inh 21
CCCN(CCC)CCCNC(=O)c1cc2c(=O)n(C)c3ccccc3c2n1C	none
COc1ccc(S(=O)(=O)NN=C(C)c2ccco2)cc1	none (no result: Fh CTSL1 inh, SUMO HTRF inh, Neddyl block)
O=C(NCc1ccccc1)N(Cc1cc2cc3c(cc2[nH]c1=O)OCO3)CC1CCCO1 (stereo not given)	Neddyl block 41 | Neddyl inh conf inactive
N#Cc1cccnc1N1CCN(C(=O)COCC(=O)O)CC1	Neddyl block 42 | Neddyl inh conf active
COc1ccc(CC(=O)Nc2cccc(C(C)=NNC(=O)C3(C)CC3(Br)Br)c2)cc1 (stereo not given)	none (no result: Fh CTSL1 inh, SUMO HTRF inh, Neddyl block)
CCCN(CC(=O)Nc1ccccc1C)C(=O)c1ccc(-c2ccc(C(C)=O)cc2)o1	Neddyl block 61 (not shown: SUMO HTRF inh)
NC(=O)C1CCN(C(=O)c2ccc3ncsc3c2)CC1	none (no result: UCH37 DUB inh, Fh CTSL1 inh, SUMO HTRF inh)
COc1cc2c(cc1OC)-c1cc(NC3CCCC3)nc(=O)n1CC2	Neddyl block 41 | Neddyl inh conf inactive
O=[N+]([O-])c1cc(Cl)c2cccnc2c1O	none
CC(CC(=O)Nc1ccccc1)=NNC(=O)COc1ccc(C)cc1Br	none (no result: Fh CTSL1 inh, SUMO HTRF inh, Neddyl block)
